Reference: ChEMBL document CHEMBL1126072, “Hydantoin bioisosteres. In vivo active spiro hydroxy acetic acid aldose reductase inhibitors” (J Med Chem, 1992)

Experiments:
[1] = biological target: T1, Aldo-keto reductase family 1 member B1 (Homo sapiens, UniProt P15121); test: Inhibitory activity against human placental aldose reductase
Rattus norvegicus [2] = test: Inhibition of sorbitol accumulation in sciatic nerves from streptozotocin-diabetic rats dosed at 3*25 mg/kg over 27h.; format: functional, Sciatic nerve
Rattus norvegicus [3] = test: Effective dose was tested against the inhibition of sorbitol accumulation in sciatic nerves from streptozotocin-diabetic rats dosed at 3*25 mg/kg over 27h.; format: functional; conditions: Sciatic nerve
[4] = biological target: T1, Aldo-keto reductase family 1 member B1; test: Compound was tested in vitro for its inhibitory activity against human placental aldose reductase
Rattus norvegicus [5] = test: In vivo inhibition of sorbitol accumulation in sciatic nerves from streptozotocin-diabetic rats dosed at 1*25 mg/kg over 5 days.; format: functional, Sciatic nerve
Rattus norvegicus [6] = test: In vivo inhibition of sorbitol accumulation in sciatic nerves from streptozotocin-diabetic rats dosed at 3*25 mg/kg over 27h.; format: functional, Sciatic nerve
Rattus norvegicus [7] = test: Inhibition of sorbitol accumulation in sciatic nerves from streptozotocin-diabetic rats dosed at 3*10 mg/kg over 27h.; format: functional, Sciatic nerve
How it was run: (§1)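 Male Sprague-Dawley rats (180–220 g, 42–54 days) made diabetic with streptozotocin 85 mg/kg at 0 h. Oral gavage at 4, 7 and 24 h, dose quoted per time point. Sciatic nerve sorbitol measured with sorbitol dehydrogenase/NAD in pH 9.4 glycine. Mean (±SEM) percent inhibition against untreated diabetic controls, Student's t test on absolute sorbitol.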

Rattus norvegicus [8] = test: Plasma concentration at 3h after the last dose of 25 mg/kg for 5 days.; format: functional
Rattus norvegicus [9] = test: Nerve concentration at 3h after the last dose of 25 mg/kg for 5 days.; format: functional
Rattus norvegicus [10] = test: Inhibition of sorbitol accumulation in sciatic nerves from streptozotocin-diabetic rats dosed at 3*50 mg/kg over 27h.; format: functional, Sciatic nerve; how it was run: as §1
Rattus norvegicus [11] = test: Inhibition of sorbitol accumulation in sciatic nerves from streptozotocin-diabetic rats dosed at 3*100 mg/kg over 27h.; format: functional, Sciatic nerve; how it was run: as §1
[12] = biological target: T1, Aldo-keto reductase family 1 member B1; test: ARI(aldose reductase inhibitor) enantiospecificity against human placental aldose reductase.

Structure (SMILES)	IC50 [1] [nM]	Inhibition (Rattus norvegicus [2]) [%]	ED50 (Rattus norvegicus [3]) [mg/kg]	other results
C1CCC(NC2CCCCC2)CC1.O=C(O)C[C@]1(O)C[C@@H](C(=O)c2ccccc2)Oc2ccc(F)cc21	1390	1		
C[C@@H]1COc2ccc(F)cc2[C@]1(O)CC(=O)O	11000			
O=C(O)C[C@@]1(O)c2cc(F)ccc2O[C@@H]2CCCC[C@@H]21	11000			
Cc1cc2c(cc1[N+](=O)[O-])[C@](O)(CC(=O)O)C[C@@H](C)O2	90	39	35	
C[C@@H]1C[C@@](O)(CC(=O)O)c2cc([N+](=O)[O-])c(Cl)cc2O1	110	67	14.9	
C[C@@H]1C[C@@](O)(CC(=O)O)c2ccc(F)cc2O1	5420			
C[C@@H]1C[C@@](O)(CC(=O)O)c2cc(Cl)cc(Cl)c2O1	1000	48	26.6	
C[C@@H]1C[C@@](O)(CC(=O)O)c2cc(Cl)c(Br)cc2O1	70		11.3	IC50 [4]: 50 nM; Inhibition (Rattus norvegicus [5]): 33%; Inhibition (Rattus norvegicus [6]): 46%; Inhibition (Rattus norvegicus [7]): 46%; Tissue levels (Rattus norvegicus [8]): 12.7 µg/mL; Tissue levels (Rattus norvegicus [9]): 3.11 µg/mL
C[C@@H]1C[C@@](O)(CC(=O)O)c2cccc(Cl)c2O1	5700			
O=C(O)C[C@]1(O)C[C@@H](c2ccccc2)Oc2ccc(F)cc21	2670			Inhibition (Rattus norvegicus [10]): 3%
CC(C)(C)[C@@H]1C[C@@](O)(CC(=O)O)c2cc(F)ccc2O1	360	29	47.6	
C[C@@H]1C[C@@](O)(CC(=O)O)c2cc(Br)ccc2O1	1670	21	60.8	
CCc1cc2c(cc1Cl)[C@](O)(CC(=O)O)C[C@@H](C)O2	100		13.6	Inhibition (Rattus norvegicus [7]): 40%
C[C@@H]1C[C@@](O)(CC(=O)O)c2ccc(Cl)cc2O1	3320	0		
C[C@@H]1C[C@@](O)(CC(=O)O)c2c(Cl)cccc2O1	43500			
CC[C@@H]1C[C@@](O)(CC(=O)O)c2cc(F)ccc2O1	620	27	50.6	
O=C(O)C[C@]1(O)C[C@@H](CCc2ccccc2)Oc2ccc(F)cc21	1140	5		
C[C@@H]1C[C@@](O)(CC(=O)O)c2cc(Cl)c(F)cc2O1	390		19	IC50 [4]: 410 nM; Inhibition (Rattus norvegicus [5]): -30%; Inhibition (Rattus norvegicus [6]): 29%; Inhibition (Rattus norvegicus [7]): 29%; Tissue levels (Rattus norvegicus [8]): 13.4 µg/mL; Tissue levels (Rattus norvegicus [9]): 2.35 µg/mL
C[C@@H]1C[C@@](O)(CC(=O)O)c2c(Cl)cc(Cl)cc2O1	29400			
C[C@@H]1C[C@@](O)(CC(=O)O)C2=C(C=CCC2(C)[N+](=O)[O-])O1 (some centres undefined)	1630	-31		
CC1(C)C[C@@](O)(CC(=O)O)c2cc(Cl)c(Cl)cc2O1	1860	6		
C[C@@H]1C[C@@](O)(CC(=O)O)c2c(ccc(F)c2Br)O1	4500			
C[C@@H]1C[C@@](O)(CC(=O)O)c2cc(Cl)c3ccccc3c2O1	400	45	29.1	
C[C@@H]1C[C@@](O)(CC(=O)O)c2cc(C#N)c(F)cc2O1	130		29.2	Inhibition (Rattus norvegicus [7]): 15%
C[C@@H]1C[C@@](O)(CC(=O)O)c2ccc(Cl)c(Cl)c2O1	780			
Cc1cc(Cl)cc2c1O[C@H](C)C[C@@]2(O)CC(=O)O	1180	28	49	
CC1(C)C[C@@](O)(CC(=O)O)c2cc([N+](=O)[O-])ccc2O1	400	37	37.2	
CC1(C)C[C@@](O)(CC(=O)O)c2cc(F)ccc2O1	3460		83.2	Inhibition (Rattus norvegicus [11]): 56%

Structure (SMILES)	IC50 [1] [nM]	Inhibition (Rattus norvegicus [2]) [%]	ED50 (Rattus norvegicus [3]) [mg/kg]	other results
CC(C)[C@@H]1C[C@@](O)(CC(=O)O)c2cc(F)ccc2O1	570	-7		
C[C@@H]1C[C@@](O)(CC(=O)O)c2c(ccc(Cl)c2[N+](=O)[O-])O1	95500			
O=C(O)C[C@]1(O)CCOc2ccc(F)cc21	600		71.4	Inhibition (Rattus norvegicus [11]): 61%
C[C@@H]1C[C@@](O)(CC(=O)O)c2cc(F)c(Br)cc2O1	90		4.94	IC50 [4]: 120 nM; Inhibition (Rattus norvegicus [5]): 44%; Inhibition (Rattus norvegicus [6]): 73%; Inhibition (Rattus norvegicus [7]): 73%; Tissue levels (Rattus norvegicus [8]): 8.8 µg/mL; Tissue levels (Rattus norvegicus [9]): 1.31 µg/mL
COc1cc2c(cc1Cl)[C@](O)(CC(=O)O)C[C@@H](C)O2	190	53	36.5	
COc1ccc2c(c1)[C@](O)(CC(=O)O)C[C@@H](C)O2	281000			
C[C@@H]1C[C@@](O)(CC(=O)O)c2ccccc2O1	14800			Inhibition (Rattus norvegicus [10]): 9%
Cc1ccc2c(c1)[C@](O)(CC(=O)O)C[C@@H](C)O2	11300	-16		
C[C@@H]1C[C@@](O)(CC(=O)O)c2cc([N+](=O)[O-])ccc2O1	80	74	12	
C[C@H]1Oc2ccc(F)cc2[C@](O)(CC(=O)O)[C@H]1C	910	29	47.6	
CC(=O)c1ccc2c(c1)[C@](O)(CC(=O)O)C[C@@H](C)O2	650	5		
C[C@@H]1C[C@@](O)(CC(=O)O)c2cc(Br)cc(Cl)c2O1	5160			
Cc1cc2c(cc1Cl)[C@](O)(CC(=O)O)C[C@@H](C)O2	240	72	12.7	
C[C@@H]1C[C@@](O)(CC(=O)O)c2cc(Cl)ccc2O1	820	67	14.9	
C[C@@H]1C[C@@](O)(CC(=O)O)c2cc([N+](=O)[O-])c(F)cc2O1	70			Inhibition (Rattus norvegicus [7]): 5%
C[C@@H]1[C@@H](C)Oc2ccc(F)cc2[C@]1(O)CC(=O)O	29400			
C[C@@H]1C[C@@](O)(CC(=O)O)c2c(ccc(Cl)c2Cl)O1	1630	50	25	
C[C@@H]1C[C@@](O)(CC(=O)O)c2cc(Cl)c(OCc3ccccc3)cc2O1	60		32	Inhibition (Rattus norvegicus [7]): 12%
C[C@@H]1C[C@@](O)(CC(=O)O)c2cc(Cl)c(Cl)cc2O1				IC50 [12]: 5620 nM
C[C@@H]1C[C@@](O)(CC(=O)O)c2cc(S(C)(=O)=O)ccc2O1	8220			
C[C@@H]1C[C@@](O)(CC(=O)O)c2ccc(C(=O)O)cc2O1	70	48	26.6	
CCC[C@@H]1C[C@@](O)(CC(=O)O)c2cc(F)ccc2O1	970	16	70.8	
C[C@@H]1C[C@@](O)(CC(=O)O)c2c(Cl)ccc(Cl)c2O1	13100			
C[C@@H]1C[C@@](O)(CC(=O)O)c2cc(F)ccc2O1	200	56	23	IC50 [4]: 310 nM; Inhibition (Rattus norvegicus [5]): 13%; Inhibition (Rattus norvegicus [6]): 22%; Inhibition (Rattus norvegicus [11]): 92%; Inhibition (Rattus norvegicus [10]): 81%; Tissue levels (Rattus norvegicus [8]): <0.5 µg/mL
C[C@@H]1C[C@@](O)(CC(=O)O)c2cc(F)c(F)cc2O1	250		5.94	IC50 [4]: 350 nM; Inhibition (Rattus norvegicus [5]): -20%; Inhibition (Rattus norvegicus [6]): 67%; Inhibition (Rattus norvegicus [7]): 67%; Tissue levels (Rattus norvegicus [8]): 2.19 µg/mL; Tissue levels (Rattus norvegicus [9]): <0.1 µg/mL
CC1(C)C[C@@](O)(CC(=O)O)c2c(ccc(Cl)c2Cl)O1	14800			
C[C@@H]1C[C@@](O)(CC(=O)O)c2cc(F)c(Cl)cc2O1 (stereo in doubt; 23)	60	76	5.1	IC50 [12]: 49.3 nM; IC50 [4]: 12 nM; Inhibition (Rattus norvegicus [5]): 55%; Inhibition (Rattus norvegicus [6]): 72%; Tissue levels (Rattus norvegicus [8]): 14.2 µg/mL; Tissue levels (Rattus norvegicus [9]): 1.85 µg/mL
